Source: ChEMBL document CHEMBL5661968, “Antitumor activity of ZSTK474, a new phosphatidylinositol 3-kinase inhibitor” (J Natl Cancer Inst, 2006)
Active and inactive are the calls of the source. The calls are words filed in the database; no cut-off is given here.

Experiments:
B16-F10 [1] = assay: Antitumor activity against mouse B16-F10 cells implanted in BDF1 mouse assessed as tumor size relative to control (T/C) at 400 mg/kg, po administered daily measured after 14 days; details: 336 h
A549 [2] = assay: Downregulation of cyclin D1 expression in human A549 cells measured after 3 hrs by immunoblotting analysis; format: functional, cell-based; details: dose <= 2.0 µM
Summary of the method: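 A549 cells were lysed in Tris-HCl pH 7.4 buffer with NaF, pyrophosphate, Na3VO4, EDTA, aprotinin, PMSF, 0.5% NP-40 and 0.1% SDS. Lysates were run on SDS-PAGE and blotted to PVDF. Blots were probed with rabbit anti-cyclin D1 polyclonal (1:200), then HRP anti-rabbit IgG, and detected by ECL chemiluminescence.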

A549 [3] = assay: Growth inhibition of human A549 cells measured after 48 hrs by sulforhodamine B assay; format: functional
Summary of the method: (§1)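 JFCR39 panel lines were grown in RPMI 1640 with 5% FBS, penicillin and streptomycin at 37 °C in 5% CO2. After 48 h of drug exposure, total cellular protein was measured by sulforhodamine B staining. GI50 was calculated by a previously described method.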

ACHN = assay: Growth inhibition of human ACHN cells measured after 48 hrs by sulforhodamine B assay; format: functional
Summary of the method: as §1

[4] = biological target: Ribosomal protein S6 kinase beta-1 (Homo sapiens) (UniProt P23443); assay: Inhibition of p70S6K phosphorylation at Thr-389 residue in human A549 cells measured after 3 hrs by immunoblotting analysis; format: cell-based; details: dose <= 2.0 µM
Chain of Ribosomal protein S6 kinase beta-1 (Homo sapiens) (P23443 whole entry, looked up): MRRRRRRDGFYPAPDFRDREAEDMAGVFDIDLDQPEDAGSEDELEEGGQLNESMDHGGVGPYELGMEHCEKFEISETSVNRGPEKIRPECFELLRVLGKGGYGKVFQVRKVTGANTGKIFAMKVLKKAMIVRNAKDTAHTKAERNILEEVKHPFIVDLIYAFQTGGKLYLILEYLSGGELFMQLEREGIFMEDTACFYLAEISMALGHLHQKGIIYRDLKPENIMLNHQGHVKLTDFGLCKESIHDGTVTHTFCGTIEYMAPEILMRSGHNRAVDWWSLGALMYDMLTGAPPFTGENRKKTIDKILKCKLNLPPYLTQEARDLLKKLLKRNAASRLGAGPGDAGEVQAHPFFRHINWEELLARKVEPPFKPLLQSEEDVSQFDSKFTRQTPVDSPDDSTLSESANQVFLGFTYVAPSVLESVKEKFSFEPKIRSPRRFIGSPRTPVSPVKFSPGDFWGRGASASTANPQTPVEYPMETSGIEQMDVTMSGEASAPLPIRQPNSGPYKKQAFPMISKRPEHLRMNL
Summary of the method: (§2)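 A549 cells treated over 0 to 2.0 μM; lysed in 10 mM Tris–HCl pH 7.4, 50 mM NaCl, NaF, pyrophosphate, vanadate, EDTA, protease inhibitors, 0.5% NP-40, 0.1% SDS; proteins resolved by SDS-PAGE, blotted to PVDF, probed with phospho-specific antibodies, HRP secondary, ECL detection.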

B16-F10 [5] = assay: Antitumor activity against mouse B16-F10 cells implanted in BDF1 mouse assessed as tumor size relative to control (T/C) at 200 mg/kg, po administered daily measured after 14 days; details: 336 h
[6] = Toxicity in nude mouse xenografted with human A549 cells assessed as change in body weight at 400 mg/kg, po administered on day 0 to 13 except for day 3 and 10 measured after 28 days (reference value: 17 %); format: organism-based; details: in vivo, 672 h, time 28 day
LOX IMVI = assay: Growth inhibition of human LOX IMVI cells measured after 48 hrs by sulforhodamine B assay; format: functional
Summary of the method: as §1

[7] = biological target: Mitogen-activated protein kinase 3 (Homo sapiens) (UniProt P27361); assay: Inhibition of ERK1 phosphorylation at Thr-202/Tyr-204 residues in human A549 cells measured after 3 hrs by immunoblotting analysis; details: dose <= 2.0 µM
Chain of Mitogen-activated protein kinase 3 (Homo sapiens) (P27361 whole entry): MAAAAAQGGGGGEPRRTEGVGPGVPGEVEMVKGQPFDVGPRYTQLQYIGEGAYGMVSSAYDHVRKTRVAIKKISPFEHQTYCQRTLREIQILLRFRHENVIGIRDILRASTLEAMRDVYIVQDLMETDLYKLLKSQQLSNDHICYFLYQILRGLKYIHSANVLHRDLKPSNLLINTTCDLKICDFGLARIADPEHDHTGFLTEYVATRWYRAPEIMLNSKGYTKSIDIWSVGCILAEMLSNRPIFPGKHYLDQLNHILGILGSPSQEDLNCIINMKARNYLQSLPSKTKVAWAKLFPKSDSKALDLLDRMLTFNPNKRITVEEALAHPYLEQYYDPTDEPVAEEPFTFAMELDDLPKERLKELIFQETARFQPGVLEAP

[8] = biological target: Forkhead box protein O3 (Homo sapiens) (UniProt O43524); assay: Inhibition of FKHRL1 phosphorylation in Thr-32 residue human A549 cells measured after 3 hrs by immunoblotting analysis; format: cell-based; details: dose <= 2.0 µM
Chain of Forkhead box protein O3 (Homo sapiens) (O43524 whole entry): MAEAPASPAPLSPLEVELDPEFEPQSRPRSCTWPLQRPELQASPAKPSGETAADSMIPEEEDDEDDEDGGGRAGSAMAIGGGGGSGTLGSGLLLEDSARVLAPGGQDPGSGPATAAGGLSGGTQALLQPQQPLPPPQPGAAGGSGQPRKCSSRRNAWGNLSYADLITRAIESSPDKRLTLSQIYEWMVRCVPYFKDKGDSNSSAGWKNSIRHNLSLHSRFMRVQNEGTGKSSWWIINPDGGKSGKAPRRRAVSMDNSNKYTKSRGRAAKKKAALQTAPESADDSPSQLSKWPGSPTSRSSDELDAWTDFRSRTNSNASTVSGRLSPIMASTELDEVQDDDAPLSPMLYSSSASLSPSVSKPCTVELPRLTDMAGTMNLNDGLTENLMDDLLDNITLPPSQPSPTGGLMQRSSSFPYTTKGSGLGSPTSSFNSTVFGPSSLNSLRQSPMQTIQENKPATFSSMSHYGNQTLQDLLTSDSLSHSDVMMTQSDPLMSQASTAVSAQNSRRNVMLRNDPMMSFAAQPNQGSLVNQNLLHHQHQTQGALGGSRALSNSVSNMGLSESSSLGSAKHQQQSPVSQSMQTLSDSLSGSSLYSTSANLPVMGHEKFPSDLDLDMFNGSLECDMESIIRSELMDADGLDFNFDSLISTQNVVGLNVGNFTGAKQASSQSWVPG
Summary of the method: as §2

SNB-78 = assay: Growth inhibition of human SNB-78 cells measured after 48 hrs by sulforhodamine B assay; format: functional
Summary of the method: as §1

MKN-7 = assay: Growth inhibition of human MKN-7 cells measured after 48 hrs by sulforhodamine B assay; format: functional
Summary of the method: as §1

A549 [9] = assay: Induction of apoptosis in human A549 cells assessed as increase in apoptotic cells at 10 uM measured after 48 hrs by propidium iodide staining based flow cytometric analysis; format: functional, cell-based
Summary of the method: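 Cells harvested, washed in ice-cold PBS, fixed in 70% ethanol, washed twice in ice-cold PBS, treated with RNase A (500 μg/mL) at 37 °C for 1 h, stained with propidium iodide (25 μg/mL); DNA content read by flow cytometry.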

U-251 = assay: Growth inhibition of human U-251 cells measured after 48 hrs by sulforhodamine B assay; format: functional
Summary of the method: as §1

[10] = Toxicity in nude mouse xenografted with human WiDr cells assessed as change in body weight at 400 mg/kg, po administered on day 0 to 13 except for day 3 and 10 measured after 28 days (reference value: 17 %); format: organism-based; details: in vivo, 672 h, time 28 day
A549 [11] = assay: Inhibition of AKT phosphorylation at S473 residue in human A549 cells at 0.5 uM measured after 5 mins by Western blotting analysis; format: cell-based
RXF 631 = assay: Growth inhibition of human RXF 631 cells measured after 48 hrs by sulforhodamine B assay; format: functional
Summary of the method: as §1

OVCAR-3 = assay: Growth inhibition of human OVCAR-3 cells measured after 48 hrs by sulforhodamine B assay; format: functional
Summary of the method: as §1

St-4 = assay: Growth inhibition of human St-4 cells measured after 48 hrs by sulforhodamine B assay; format: functional
Summary of the method: as §1

[12] = Growth inhibition of human HBC4 cells measured after 48 hrs by sulforhodamine B assay; format: functional
Summary of the method: as §1

PC-3 = assay: Antitumor activity against human PC-3 cells xenografted in nude mouse assessed as inhibition of tumor growth at 400 mg/kg, po administered on day 0 to 13 except for day 3 and 10 measured after 14 days; format: functional, organism-based; details: time 14.0 day
Summary of the method: (§3)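 Female BALB/c-background nude mice were implanted s.c. with 3 × 3 × 3 mm tumor fragments. At 100–300 mm3 tumor volume (day 0), groups of five were randomized and dosed orally at 400 mg/kg on days 0–13, skipping days 3 and 10. Caliper volume was (L×W2)/2, relative to day 0 (RTV). T/C% on day 14 = 100 × mean treated RTV / mean control RTV.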

HT-29 = assay: Growth inhibition of human HT-29 cells measured after 48 hrs by sulforhodamine B assay; format: functional
Summary of the method: as §1

[13] = Growth inhibition of human BSY1 cells measured after 48 hrs by sulforhodamine B assay; format: functional; details: BSY-1
Summary of the method: as §1

MDA-MB-231 = assay: Growth inhibition of human MDA-MB-231 cells measured after 48 hrs by sulforhodamine B assay; format: functional
Summary of the method: as §1

SK-OV-3 = assay: Growth inhibition of human SK-OV-3 cells measured after 48 hrs by sulforhodamine B assay; format: functional
Summary of the method: as §1

MEF = assay: Inhibition of PI3K in platelet-derived growth factor induced mouse MEF cells assessed as reduction in membrane ruffling at 1 uM preincubated with compound for 15 mins followed by induction by immunoprecipitation based liquid scintillation spectroscopic analysis; format: cell-based
Summary of the method: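 Murine embryonic fibroblasts treated with or without 1 μM compound for 15 min, stimulated with PDGF (10 ng/mL) for 5 min, fixed in 3% formaldehyde 30 min at room temperature, permeabilized with 0.1% Triton X-100, F-actin stained with TRITC-phalloidin (0.1 μg/mL), viewed by fluorescence microscopy.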

NCI-H522 = assay: Growth inhibition of human NCI-H522 cells measured after 48 hrs by sulforhodamine B assay; format: functional
Summary of the method: as §1

WiDr = assay: Antitumor activity against human WiDr cells xenografted in nude mouse assessed as inhibition of tumor growth at 400 mg/kg, po administered on day 0 to 13 except for day 3 and 10 measured after 14 days; format: functional, organism-based; details: time 14.0 day
Summary of the method: as §3

[14] = biological target: Dual specificity mitogen-activated protein kinase kinase 1 (Homo sapiens) (UniProt Q02750); assay: Inhibition of MEK1 phosphorylation at Ser-217/221 residues in human A549 cells measured after 3 hrs by immunoblotting analysis; details: dose <= 2.0 µM
Chain of Dual specificity mitogen-activated protein kinase kinase 1 (Homo sapiens) (Q02750 whole entry): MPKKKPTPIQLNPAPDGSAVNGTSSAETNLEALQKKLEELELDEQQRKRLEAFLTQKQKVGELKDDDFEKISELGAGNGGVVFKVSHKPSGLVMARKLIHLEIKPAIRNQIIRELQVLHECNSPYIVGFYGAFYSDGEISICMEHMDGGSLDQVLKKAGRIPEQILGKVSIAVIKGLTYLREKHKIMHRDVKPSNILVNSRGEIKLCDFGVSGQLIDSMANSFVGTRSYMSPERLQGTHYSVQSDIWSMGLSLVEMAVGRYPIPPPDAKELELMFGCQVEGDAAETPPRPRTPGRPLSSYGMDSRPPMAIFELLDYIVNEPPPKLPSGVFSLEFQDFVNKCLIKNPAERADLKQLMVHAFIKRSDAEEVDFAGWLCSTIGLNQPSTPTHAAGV

HCC 2998 = assay: Growth inhibition of human HCC 2998 cells measured after 48 hrs by sulforhodamine B assay; format: functional
Summary of the method: as §1

SMILES: FC(F)c1nc2ccccc2n1-c1nc(N2CCOCC2)nc(N2CCOCC2)n1 [ZSTK-474]
- T/C at 400 mg/kg (B16-F10 [1]): 4.9%
- Activity (A549 [2]): Dose-Dependent Effect
- GI50 (A549 [3]): 501 nM
- GI50 (ACHN): 407 nM
- inhibition [4]: Dose-Dependent Effect
- T/C at 200 mg/kg (B16-F10 [5]): 7.1%
- Activity [6]: 0%
- GI50 (LOX IMVI): 457 nM
- inhibition [7]: inactive
- inhibition [8]: Dose-Dependent Effect
- GI50 (SNB-78): 55 nM
- GI50 (MKN-7): 1320 nM
- Activity (A549 [9]): inactive
- GI50 (U-251): 1100 nM
- Activity [10]: 3%
- inhibition (A549 [11]): Active
- GI50 (RXF 631): 724 nM
- GI50 (OVCAR-3): 91.2 nM
- GI50 (St-4): 1700 nM
- GI50 [12]: 240 nM
- Activity (PC-3): Active
- GI50 (HT-29): 447 nM
- GI50 [13]: 93.3 nM
- GI50 (MDA-MB-231): 562 nM
- GI50 (SK-OV-3): 331 nM
- inhibition (MEF): Active
- GI50 (NCI-H522): 151 nM
- Activity (WiDr): Active
- inhibition [14]: inactive
- GI50 (HCC 2998): 245 nM
